Assay results taken from ChEMBL document CHEMBL5661986, “Discovery of the SMYD3 Inhibitor BAY-6035 Using Thermal Shift Assay (TSA)-Based High-Throughput Screening” (SLAS Discov, 2021).
pIC50: −log10 of the molar value. Active and inactive are the calls of the source. The calls are words filed in the database; no cut-off is given here.

Experiments:
[1] = target: Histone-lysine N-methyltransferase NSD3 (Homo sapiens) (UniProt Q9BZ95); assay: Inhibition of NSD3 (unknown origin)
[2] = target: Interleukin-1 receptor-associated kinase 1 (Homo sapiens, UniProt P51617); assay: Inhibition of IRAK1 (unknown origin) in presence of ATP
[3] = target: RNA 5'-monophosphate methyltransferase (Homo sapiens) (UniProt Q7Z5W3); assay: Inhibition of BCDIN3D (unknown origin)
[4] = target: DNMT3B-DNMT3L complex (Homo sapiens) (UniProt Q9UBC3+Q9UJW3); assay: Inhibition of DNMT3B/DNMT3L (unknown origin); type: protein-complex assay
[5] = target: Mitotic checkpoint serine/threonine-protein kinase BUB1 (Homo sapiens, UniProt O43683); assay: Inhibition of Bub1 (unknown origin) in presence of ATP
[6] = target: High affinity nerve growth factor receptor (Homo sapiens, UniProt P04629); assay: Inhibition of human TRK-A
[7] = target: Mitogen-activated protein kinase 14 (Homo sapiens, UniProt Q16539); assay: Inhibition of p38alpha (unknown origin) by competition binding assay
[8] = target: Phosphatidylinositol 5-phosphate 4-kinase type-2 alpha (Homo sapiens, UniProt P48426); assay: Inhibition of human PIP4K2A
[9] = target: T1, Histone-lysine N-methyltransferase SMYD3 (Homo sapiens, UniProt Q9H7B4); assay: Binding affinity to recombinant human SMYD3 expressed in Escherichia coli at varying 3H SAM substrate concentration of upto 3.5 uM with 10 fold Km concentration by scintillation proximity assay
T1 sequence (Q9H7B4 whole entry): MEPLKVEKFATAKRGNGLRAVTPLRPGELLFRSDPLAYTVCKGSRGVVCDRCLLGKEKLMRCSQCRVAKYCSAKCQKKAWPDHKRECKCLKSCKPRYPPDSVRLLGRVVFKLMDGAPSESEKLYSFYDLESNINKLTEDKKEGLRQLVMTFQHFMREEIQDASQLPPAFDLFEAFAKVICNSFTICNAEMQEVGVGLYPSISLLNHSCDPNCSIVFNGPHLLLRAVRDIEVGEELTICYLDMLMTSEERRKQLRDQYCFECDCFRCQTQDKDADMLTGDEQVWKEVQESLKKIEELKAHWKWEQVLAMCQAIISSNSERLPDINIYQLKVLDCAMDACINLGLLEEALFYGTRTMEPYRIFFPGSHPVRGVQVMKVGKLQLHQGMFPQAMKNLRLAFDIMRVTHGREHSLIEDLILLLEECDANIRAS
In short: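 SPA, 10 nM SMYD3 methylating biotinylated MAP3K2 249–273 peptide with 3H-SAM in 20 mM Tris pH 9, 2.5 mM DTT, 0.01% Triton X-100; 40 min, 23 °C, GuHCl quench.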

KYSE-30 = assay: Antiproliferative activity against human KYSE-30 cells assessed as inhibition of cell viability measured for 3 to 5 days by alamar blue staining based assay; type: functional
[10] = target: Protein arginine N-methyltransferase 7 (Homo sapiens) (UniProt Q9NVM4); assay: Inhibition of PRMT7 (unknown origin)
[11] = target: T2, Histone-lysine N-methyltransferase SMYD3 (Homo sapiens) (UniProt Q9H7B4); assay: Inhibition of SMYD3 (unknown origin)
T2 sequence (whole entry): T1 sequence (Q9H7B4 whole entry)
In short: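 Recombinant human SMYD3 (aa 1–428, E. coli-expressed, His tag removed by TEV) at 10 nM. Reaction with 335 nM ³H-SAM and 15 µM biotinylated MAP3K2(249–273) peptide in 20 mM Tris pH 9, 2.5 mM DTT, 0.01% Triton X-100, 40 min at 23 °C. GuHCl quench, then SPA count of incorporated radioactivity. Quadruplicates normalized to DMSO and no-enzyme controls; IC50 from four-parameter logistic fit.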

[12] = target: Vascular endothelial growth factor receptor 3 (Homo sapiens, UniProt P35916); assay: Inhibition of FLT4 (unknown origin)
Hs-578T = assay: Antiproliferative activity against human Hs-578T cells assessed as inhibition of cell viability measured for 3 to 5 days by alamar blue staining based assay; type: functional
[13] = target: Histone-lysine N-methyltransferase 2A (Homo sapiens) (UniProt Q03164); assay: Inhibition of MLL1 (unknown origin)
[14] = target: Histone-lysine N-methyltransferase SETD2 (Homo sapiens) (UniProt Q9BYW2); assay: Inhibition of SETD2 (unknown origin)
[15] = target: Histone-lysine N-methyltransferase KMT5B (Homo sapiens) (UniProt Q4FZB7); assay: Inhibition of SUV420H1 (unknown origin)
Homo sapiens = organism: Homo sapiens; assay: Inhibition of GLP (unknown origin)
[16] = target: Diacylglycerol kinase alpha (Mus musculus, UniProt O88673); assay: Inhibition of mouse DGK alpha by ADP-Glo assay
[17] = system: Histone-lysine N-methyltransferase SMYD3 (Homo sapiens), Q9H7B4 [UNDEFINED MUTATION]; assay: Inhibition of SMYD3 catalytic inactive mutant co-expressed with HA-tagged MAP3K2 transfected in human HeLa cells assessed as reduction of MAP3K2-K260me3 level at 1.1 uM incubated for 20 hrs by Western blotting analysis relative to control; type: cell-based
In short: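 After 4 h, compound or DMSO for 20 h. Lysates immunoblotted for MAP3K2-K260me3 (in-house antibody), HA, SMYD3 and MAP3K2 with infrared secondaries. K260me3 signal normalized to HA; three technical replicates, mean ± SEM, nonlinear fit.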

[18] = target: DNMT3A2/3L complex (Homo sapiens) (UniProt Q9Y6K1+Q9UJW3); assay: Inhibition of DNMT3A/DNMT3L (unknown origin); type: protein-complex assay
[19] = target: Protein arginine N-methyltransferase 8 (Homo sapiens) (UniProt Q9NR22); assay: Inhibition of PRMT8 (unknown origin)
HGC-27 = assay: Antiproliferative activity against human HGC-27 cells assessed as inhibition of cell viability measured for 3 to 5 days by alamar blue staining based assay; type: functional
[20] = target: Vascular endothelial growth factor receptor 2 (Homo sapiens, UniProt P35968); assay: Inhibition of KDR (unknown origin) by HTRF assay
[21] = target: Protein arginine N-methyltransferase 9 (Homo sapiens) (UniProt Q6P2P2); assay: Inhibition of PRMT9 (unknown origin)
[22] = target: NUAK family SNF1-like kinase 1 (Homo sapiens, UniProt O60285); assay: Inhibition of NUAK1 (unknown origin) in presence of ATP
[23] = target: T2, Histone-lysine N-methyltransferase SMYD3 (Homo sapiens); assay: Binding affinity to recombinant human SMYD3 expressed in Escherichia coli assessed as change in enthalpy at 0.3 mM by isothermal titration calorimetry
In short: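 Syringe held compound at 0.3 mM in 20 mM HEPES pH 7.4, 150 mM NaCl, 0.005% Tween 20, 2.5% DMSO; eight 4 µL injections at 180 s intervals into SMYD3.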

[24] = target: Histone-lysine N-methyltransferase PRDM9 (Homo sapiens) (UniProt Q9NQV7); assay: Inhibition of PRDM9 (unknown origin)
[25] = target: Receptor-type tyrosine-protein kinase FLT3 (Homo sapiens, UniProt P36888); assay: Inhibition of FLT3 (unknown origin)
[26] = target: T2, Histone-lysine N-methyltransferase SMYD3 (Homo sapiens); conditions: dose 120.0 µM

Sequence of NUAK family SNF1-like kinase 1 (O60285 whole entry): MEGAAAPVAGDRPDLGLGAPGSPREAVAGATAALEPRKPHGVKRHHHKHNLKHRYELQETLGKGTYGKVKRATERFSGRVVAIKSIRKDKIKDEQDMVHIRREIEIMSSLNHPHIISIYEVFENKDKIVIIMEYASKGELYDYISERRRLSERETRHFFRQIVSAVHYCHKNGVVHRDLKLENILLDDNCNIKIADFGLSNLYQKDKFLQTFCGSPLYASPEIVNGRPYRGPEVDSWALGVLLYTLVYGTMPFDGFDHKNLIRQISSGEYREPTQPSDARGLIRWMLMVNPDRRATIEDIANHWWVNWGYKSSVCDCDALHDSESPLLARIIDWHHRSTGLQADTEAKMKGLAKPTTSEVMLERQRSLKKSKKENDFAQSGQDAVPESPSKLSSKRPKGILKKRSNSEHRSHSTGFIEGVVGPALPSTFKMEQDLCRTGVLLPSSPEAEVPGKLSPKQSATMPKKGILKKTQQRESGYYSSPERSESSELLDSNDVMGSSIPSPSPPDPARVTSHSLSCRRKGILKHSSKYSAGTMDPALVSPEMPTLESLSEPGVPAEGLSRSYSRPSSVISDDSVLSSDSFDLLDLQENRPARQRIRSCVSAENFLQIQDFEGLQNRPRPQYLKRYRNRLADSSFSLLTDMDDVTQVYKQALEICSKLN
Sequence of Phosphatidylinositol 5-phosphate 4-kinase type-2 alpha (P48426 whole entry): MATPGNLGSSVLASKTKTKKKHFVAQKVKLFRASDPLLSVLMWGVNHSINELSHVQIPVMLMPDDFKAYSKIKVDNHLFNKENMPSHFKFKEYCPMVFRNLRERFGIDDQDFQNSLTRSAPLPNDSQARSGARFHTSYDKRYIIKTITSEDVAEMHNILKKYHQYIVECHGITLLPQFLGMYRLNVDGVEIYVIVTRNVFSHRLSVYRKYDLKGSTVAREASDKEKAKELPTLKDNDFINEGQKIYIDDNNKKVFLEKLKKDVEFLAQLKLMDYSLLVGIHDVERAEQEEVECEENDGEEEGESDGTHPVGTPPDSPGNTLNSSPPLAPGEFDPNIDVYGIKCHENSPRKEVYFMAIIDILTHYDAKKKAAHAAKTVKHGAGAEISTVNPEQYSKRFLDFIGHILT
Sequence of Protein arginine N-methyltransferase 9 (Homo sapiens) (Q6P2P2 whole entry): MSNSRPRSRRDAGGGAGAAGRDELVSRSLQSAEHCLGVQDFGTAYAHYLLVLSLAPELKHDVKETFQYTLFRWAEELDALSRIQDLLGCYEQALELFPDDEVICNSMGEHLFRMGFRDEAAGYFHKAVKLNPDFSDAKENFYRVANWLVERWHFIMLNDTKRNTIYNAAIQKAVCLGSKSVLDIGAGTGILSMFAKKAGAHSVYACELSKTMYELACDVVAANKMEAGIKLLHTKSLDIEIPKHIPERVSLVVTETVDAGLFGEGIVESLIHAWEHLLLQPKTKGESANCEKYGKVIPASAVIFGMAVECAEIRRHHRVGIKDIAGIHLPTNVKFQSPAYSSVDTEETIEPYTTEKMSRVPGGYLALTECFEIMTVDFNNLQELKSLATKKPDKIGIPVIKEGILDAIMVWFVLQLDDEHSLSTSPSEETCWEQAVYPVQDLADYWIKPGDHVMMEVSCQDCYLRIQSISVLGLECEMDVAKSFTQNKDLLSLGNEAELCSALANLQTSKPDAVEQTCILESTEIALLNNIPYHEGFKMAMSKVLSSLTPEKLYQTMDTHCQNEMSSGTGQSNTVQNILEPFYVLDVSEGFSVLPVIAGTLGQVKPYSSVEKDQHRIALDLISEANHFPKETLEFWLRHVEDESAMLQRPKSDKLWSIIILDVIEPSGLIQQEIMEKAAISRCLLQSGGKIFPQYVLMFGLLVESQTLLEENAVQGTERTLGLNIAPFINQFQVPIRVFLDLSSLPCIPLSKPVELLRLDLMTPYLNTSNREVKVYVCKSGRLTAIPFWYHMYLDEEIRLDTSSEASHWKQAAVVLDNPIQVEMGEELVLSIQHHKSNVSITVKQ
Sequence of Histone-lysine N-methyltransferase NSD3 (Homo sapiens) (Q9BZ95 whole entry): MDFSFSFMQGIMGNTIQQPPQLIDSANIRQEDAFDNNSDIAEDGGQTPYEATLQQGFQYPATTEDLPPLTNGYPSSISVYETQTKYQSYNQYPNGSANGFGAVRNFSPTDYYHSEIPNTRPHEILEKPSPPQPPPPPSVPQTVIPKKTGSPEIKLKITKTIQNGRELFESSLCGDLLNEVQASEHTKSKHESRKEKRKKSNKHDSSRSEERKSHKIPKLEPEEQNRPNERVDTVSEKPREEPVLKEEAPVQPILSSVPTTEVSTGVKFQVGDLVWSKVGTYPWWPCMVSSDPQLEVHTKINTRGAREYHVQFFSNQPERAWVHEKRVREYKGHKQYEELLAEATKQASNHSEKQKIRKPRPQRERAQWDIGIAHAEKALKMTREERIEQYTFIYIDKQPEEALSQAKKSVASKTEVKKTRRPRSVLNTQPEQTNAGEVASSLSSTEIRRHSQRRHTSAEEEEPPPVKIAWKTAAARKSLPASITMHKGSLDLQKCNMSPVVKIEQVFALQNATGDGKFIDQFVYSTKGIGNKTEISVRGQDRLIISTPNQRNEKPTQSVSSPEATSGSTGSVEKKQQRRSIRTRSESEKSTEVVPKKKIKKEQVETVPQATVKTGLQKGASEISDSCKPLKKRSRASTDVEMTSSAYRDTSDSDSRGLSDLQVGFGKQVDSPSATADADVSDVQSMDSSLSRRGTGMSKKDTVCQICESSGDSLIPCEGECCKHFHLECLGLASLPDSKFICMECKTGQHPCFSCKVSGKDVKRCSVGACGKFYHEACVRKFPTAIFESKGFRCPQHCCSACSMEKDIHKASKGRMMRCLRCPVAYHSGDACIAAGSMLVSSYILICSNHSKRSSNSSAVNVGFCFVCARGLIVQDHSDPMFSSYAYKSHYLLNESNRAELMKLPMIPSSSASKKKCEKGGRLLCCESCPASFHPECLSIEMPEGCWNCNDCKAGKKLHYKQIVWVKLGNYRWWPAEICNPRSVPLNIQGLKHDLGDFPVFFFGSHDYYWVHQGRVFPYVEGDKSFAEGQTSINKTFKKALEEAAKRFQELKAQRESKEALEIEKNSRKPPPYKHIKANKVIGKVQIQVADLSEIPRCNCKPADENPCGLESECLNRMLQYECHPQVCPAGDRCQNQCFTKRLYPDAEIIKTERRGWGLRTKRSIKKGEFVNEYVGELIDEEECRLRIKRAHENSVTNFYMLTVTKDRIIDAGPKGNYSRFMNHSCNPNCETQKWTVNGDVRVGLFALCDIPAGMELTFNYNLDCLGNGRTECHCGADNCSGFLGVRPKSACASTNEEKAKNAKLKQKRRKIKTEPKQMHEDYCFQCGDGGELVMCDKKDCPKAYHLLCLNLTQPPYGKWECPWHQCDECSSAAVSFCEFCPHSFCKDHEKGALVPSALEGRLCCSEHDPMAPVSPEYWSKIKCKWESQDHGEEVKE
Sequence of Protein arginine N-methyltransferase 8 (Homo sapiens) (Q9NR22 2-394 limits assumed): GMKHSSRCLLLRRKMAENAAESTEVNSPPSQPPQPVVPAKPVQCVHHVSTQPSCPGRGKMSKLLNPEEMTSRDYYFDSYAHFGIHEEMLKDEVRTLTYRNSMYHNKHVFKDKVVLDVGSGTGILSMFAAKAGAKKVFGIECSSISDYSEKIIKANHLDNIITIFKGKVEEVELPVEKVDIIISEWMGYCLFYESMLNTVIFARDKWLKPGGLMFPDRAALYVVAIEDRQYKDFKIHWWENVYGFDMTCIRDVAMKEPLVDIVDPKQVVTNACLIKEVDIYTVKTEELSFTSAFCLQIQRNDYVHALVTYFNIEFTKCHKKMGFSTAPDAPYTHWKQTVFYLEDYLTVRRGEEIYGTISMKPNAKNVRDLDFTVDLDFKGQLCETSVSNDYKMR
Sequence of High affinity nerve growth factor receptor (P04629 whole entry): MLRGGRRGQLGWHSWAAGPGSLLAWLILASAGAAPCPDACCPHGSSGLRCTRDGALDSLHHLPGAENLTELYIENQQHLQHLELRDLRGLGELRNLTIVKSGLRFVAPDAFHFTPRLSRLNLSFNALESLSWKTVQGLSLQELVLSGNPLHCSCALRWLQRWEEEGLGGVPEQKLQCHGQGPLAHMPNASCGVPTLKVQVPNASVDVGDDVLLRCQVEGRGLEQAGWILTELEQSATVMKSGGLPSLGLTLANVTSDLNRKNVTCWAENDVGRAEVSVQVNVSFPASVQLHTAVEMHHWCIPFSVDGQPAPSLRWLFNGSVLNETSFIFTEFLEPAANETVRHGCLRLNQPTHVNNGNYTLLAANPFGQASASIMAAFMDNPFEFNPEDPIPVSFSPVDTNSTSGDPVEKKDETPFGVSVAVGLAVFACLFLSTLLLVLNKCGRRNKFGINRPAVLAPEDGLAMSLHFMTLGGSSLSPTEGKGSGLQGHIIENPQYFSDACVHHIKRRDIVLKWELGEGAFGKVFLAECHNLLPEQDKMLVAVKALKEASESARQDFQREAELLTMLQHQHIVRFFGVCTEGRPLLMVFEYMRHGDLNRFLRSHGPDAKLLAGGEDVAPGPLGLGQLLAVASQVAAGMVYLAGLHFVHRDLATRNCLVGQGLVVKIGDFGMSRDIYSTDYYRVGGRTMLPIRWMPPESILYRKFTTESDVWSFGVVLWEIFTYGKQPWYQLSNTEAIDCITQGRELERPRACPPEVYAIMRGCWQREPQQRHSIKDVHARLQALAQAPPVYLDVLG
Sequence of DNMT3B-DNMT3L complex (Homo sapiens) (Q9UJW3 whole entry, looked up, other chains not shown): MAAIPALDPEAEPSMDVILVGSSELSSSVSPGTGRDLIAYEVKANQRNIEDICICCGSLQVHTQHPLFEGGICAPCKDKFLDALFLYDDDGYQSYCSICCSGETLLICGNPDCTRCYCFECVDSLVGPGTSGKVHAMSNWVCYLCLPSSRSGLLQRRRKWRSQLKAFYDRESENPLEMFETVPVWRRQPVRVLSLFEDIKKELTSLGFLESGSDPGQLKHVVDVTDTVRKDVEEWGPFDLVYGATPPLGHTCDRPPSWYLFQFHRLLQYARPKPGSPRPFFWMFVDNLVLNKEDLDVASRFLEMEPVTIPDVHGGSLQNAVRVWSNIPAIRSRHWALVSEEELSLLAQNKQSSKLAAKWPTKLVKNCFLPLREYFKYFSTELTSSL

inhibition [1]: inactive
pIC50 [2]: < 4.70
inhibition [3]: inactive
inhibition [4]: inactive
pIC50 [5]: < 4.70
pIC50 [6]: < 4.70
pIC50 [7]: < 4.70
pIC50 [8]: < 4.70
IC50 [9]: Not Active
inhibition [10]: inactive
inhibition [11]: Active
pIC50 [12]: < 4.70
inhibition [13]: inactive
inhibition [14]: inactive
inhibition [15]: inactive
inhibition (Homo sapiens): inactive
pIC50 [16]: < 4.70
inhibition [17]: 86%
inhibition [18]: inactive
inhibition [19]: inactive
pIC50 [20]: < 4.70
inhibition [21]: inactive
pIC50 [22]: < 4.70
deltaH [23]: -4.2 kcal/mol
inhibition [24]: inactive
pIC50 [25]: < 4.70
deltaTm [26]: 8.34 K
SMILES: C[C@H]1CC(=O)Nc2cc(C(=O)NCCC3CC3)ccc2N1C(=O)N1CC2CC2C1 (stereo not given in full)
pIC50 (KYSE-30): < 5.00
pIC50 (Hs-578T): < 5.00
pIC50 (HGC-27): < 5.00
